Source: PubChem BioAssay
Results filed as inconclusive are left out.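 The calls were made as follows, unless noted: active = growth inhibition above 25% in both replicates, a cutoff set 3 SD above the mean; inconclusive = above 25% in only one replicate; inactive = the rest.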

How the values were obtained:
[1] = S. cerevisiae growth inhibition in permissive medium (OD615), pilot counter-assay for S. cerevisiae lifespan shortening project, permissive growth control (AID 705); settings: OD615, 24 h, at 10 µM, active compounds read high
How it was run: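 Test system: Saccharomyces cerevisiae strain carrying genetically modified DeaD replicative-lifespan system; buffer or medium: SC raffinose/galactose permissive medium; dosing: one dose 10 µM, DMSO 0.25% final; times: 24 h exposure, 30 °C; measured by: OD at 615 nm; read-out basis: growth inhibition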

[2] = S. cerevisiae growth inhibition in restrictive medium, OD615, pilot screen, restrictive growth control, yeast lifespan reduction project (AID 706;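 active = growth inhibition above a set limit, 3 SD over mean compound inhibition, in both replicates, cut at about 43% in these data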;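 also: modified DeaD lifespan yeast strain shifted to restrictive glucose medium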); settings: OD615, 48 h, at 10 µM, active compounds read high
How it was run: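 material = engineered S. cerevisiae DeaD strain | buffer or medium = glucose-based CSMM-D restrictive medium | dosing = one concentration, 10 µM final, 0.25% DMSO | schedule = 4 h pre-growth plus 48 h compound exposure, 30 °C | detection = OD615 absorbance reading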

[3] = doxorubicin toxicity protection in MRP-1 cells – H69AR cells, CellTiter-Glo, duplicate, MRP-1 activator project, pilot screen (AID 807;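 active = viability increase at or above a cutoff of the median across tested compounds plus 3 SD, cut at about 8.5% in these data, passing the limit was not always enough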;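 also: compound pretreatment 18-22 h then 72 h combined with doxorubicin; 0% = doxorubicin alone and 100% = vehicle without doxorubicin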); settings: H69AR viability with doxorubicin, CellTiter-Glo luminescence; at 10 µM; active compounds read high
[4] = viability of HCT116 without oncogenic beta-catenin – human colon tumor cells, pilot screen (AID 823;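 active = cell viability at or below a set limit in both duplicate runs, the limit being the all-compound median minus 4 SD, cut at about 23% in these data, passing the limit was not always enough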;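 also: 0% = wells killed by 20 µM Hyamine and 100% = untreated DMSO cell wells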); settings: HCT116 beta-catenin knockout viability, CellTiter-Glo, 60 h; at 10 µM; active compounds read low
[5] = viability of PTEN-null HCT116 cells – cell-based, HCT116 clonal line, CellTiter-Glo, pilot screen (AID 824;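 active = viability at or below 27.92% in each of two runs, the all-compound median minus 4 SD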;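 also: 0% = 20 µM Hyamine control and 100% = vehicle cell control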); settings: HCT116 PTEN-deleted viability, 60 h, at 10 µM, active compounds read low
[6] = RAM pathway blockade in budding yeast – dse1pr::URA3 reporter, 5-FOA selection, pilot screen (AID 869;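 active = inhibition over a set limit, the all-compound mean plus 3 SD, in both replicate runs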;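 also: 0% = DMSO wells with no growth and 100% = 10 µM 1-NA-PP1 with full growth; RAM network block rescues cells from 5-FOA so hits raise OD615 growth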); settings: S. cerevisiae dse1pr::URA3 5-FOA growth, OD615, 2 d; at 10 µM; active compounds read high; strain carries analog-sensitive mutant Cbk1 kinase
[7] = RAM signaling pathway blockade in yeast – S. cerevisiae, Pdr1DBD-CYC8 efflux-inhibited sensitized strain, primary screen (AID 1298;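 active = RAM network inhibition above 8.4% in each of two replicates, 3 SD over the compound average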;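 also: 0% = DMSO untreated cells without growth and 100% = 10 µM 1-NA-PP1 full growth; higher means more yeast growth rescued from 5-FOA killing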); settings: S. cerevisiae cbk1-as DSE1-URA3 strain, 5-FOA growth OD615, 2 d; at 50 µM; active compounds read high

CCn1c(=O)c2cc(C(=O)N3CCOCC3)sc2c2ccccc21
inactive: growth inhibition [1] -8.55% | growth inhibition [2] -14.5% | viability increase [3] -3.34% | viability [4] 102% | viability [5] 87.3% | inhibition [6] 0.84% | RAM network inhibition [7] 2.72%

CCN(CC)c1ccc(NC(=O)Cn2cc3c(n2)CCC(C)C3)c(C)c1 (configuration not stated)
inactive: growth inhibition [1] 2.12% | growth inhibition [2] 1.57% | viability increase [3] 2.97% | viability [4] 80.4% | viability [5] 76.2% | inhibition [6] 0.835% | RAM network inhibition [7] -1.78%

Cc1cnc(C(=O)OCC(=O)Nc2ccc(Cl)cc2)cn1
inactive: growth inhibition [1] -19% | growth inhibition [2] -21% | viability increase [3] -2.99% | viability [4] 101% | viability [5] 92.8% | inhibition [6] 3.85% | RAM network inhibition [7] 3.15%

O=C(CN(c1ccc(F)cc1)S(=O)(=O)c1ccc2c(c1)OCCO2)N1CCOCC1
inactive: growth inhibition [1] -3.38% | growth inhibition [2] -12.4% | viability increase [3] -2.08% | viability [4] 107% | viability [5] 104% | inhibition [6] 0.625% | RAM network inhibition [7] 2.45%

CCOC(=O)NC(C(F)(F)F)(C(F)(F)F)P(=O)(c1ccccc1)c1ccccc1
inactive: growth inhibition [1] -6.98% | growth inhibition [2] 4.49% | viability increase [3] -0.51% | viability [4] 95% | viability [5] 91.7% | inhibition [6] 0.93% | RAM network inhibition [7] 4.13%

O=C(CSc1n[nH]c(-c2ccccc2)n1)c1ccccc1
inactive: growth inhibition [1] -0.485% | growth inhibition [2] 16.9% | viability increase [3] -0.56% | viability [4] 95.8% | viability [5] 95.5% | inhibition [6] 1.01% | RAM network inhibition [7] 2.45%

Cc1ccc2oc(=O)n(CCOc3ccccc3Cl)c2c1
inactive: growth inhibition [1] 2.37% | growth inhibition [2] 0.755% | viability increase [3] 2.94% | viability [4] 88.5% | viability [5] 83.9% | inhibition [6] 0.955% | RAM network inhibition [7] 2.66%

O=C1c2oc3ccc(F)cc3c(=O)c2C(c2ccncc2)N1CCN1CCOCC1 (configuration not stated)
inactive: growth inhibition [1] 3.02% | growth inhibition [2] 3.27% | viability increase [3] 0.53% | viability [4] 110% | viability [5] 99.2% | inhibition [6] 1.26% | RAM network inhibition [7] 0.47%

COc1cc(SC)ccc1C(=O)Nc1ccc2c(c1)OCCO2
inactive: growth inhibition [1] -7.61% | growth inhibition [2] -4.97% | viability increase [3] -0.82% | viability [4] 67.1% | viability [5] 65.8% | inhibition [6] 1.18% | RAM network inhibition [7] -0.97%

O=C(Cn1ncc2c1-c1ccccc1OC2)N(Cc1ccco1)C1CCCCC1
inactive: growth inhibition [1] 0.715% | growth inhibition [2] -5.62% | viability increase [3] -2.69% | viability [4] 78.5% | viability [5] 74.9% | inhibition [6] 2.08% | RAM network inhibition [7] 3.96%

COc1cc(C(=O)Nc2cc(-c3nc4cc(C)ccc4o3)ccc2C)cc(OC)c1OC
inactive: growth inhibition [1] 3.69% | growth inhibition [2] 8.25% | viability increase [3] -2.34% | viability [4] 97% | viability [5] 95.2% | inhibition [6] 0.43% | RAM network inhibition [7] -0.15%

CCN(CC)C(=O)Cn1c(=O)n(-c2ccccc2)c(=O)n1CC(=O)N(CC)CC
inactive: growth inhibition [1] -4.64% | growth inhibition [2] 2.5% | viability increase [3] -1.25% | viability [4] 103% | viability [5] 97.4% | inhibition [6] 1.29% | RAM network inhibition [7] 1.08%

O=C(CCCC1=NS(=O)(=O)c2ccccc2N1)N1CCN(c2ccc(Cl)cc2)CC1
inactive: growth inhibition [1] -17.7% | growth inhibition [2] -0.86% | viability increase [3] -0.04% | viability [4] 91.7% | viability [5] 78.3% | inhibition [6] 0.37% | RAM network inhibition [7] 0.9%

O=C(Nc1ccc(N2CCOCC2)cc1)NC1CCCCC1
inactive: growth inhibition [1] -0.89% | growth inhibition [2] 1.07% | viability increase [3] -1.27% | viability [4] 103% | viability [5] 101% | inhibition [6] -0.22% | RAM network inhibition [7] 9.28%

O=C(OCC(=O)N1CCN(C(=O)c2ccco2)CC1)c1sc2ccccc2c1Cl
inactive: growth inhibition [1] -14.3% | growth inhibition [2] -20.1% | viability increase [3] -2.74% | viability [4] 96.3% | viability [5] 102% | inhibition [6] 0.845% | RAM network inhibition [7] 5.57%

Cc1ccsc1-c1nc(CSCC(=O)NCc2ccc3c(c2)OCO3)c(C)o1
inactive: growth inhibition [1] -9.04% | growth inhibition [2] 2.91% | viability increase [3] -0.27% | viability [4] 87.2% | viability [5] 84% | inhibition [6] 0.83% | RAM network inhibition [7] 9.63%
